From ChEMBL document CHEMBL1153876, “Synthesis of some N-substituted nitroimidazole derivatives as potential antioxidant and antifungal agents” (2009)
In brackets after ≈: the same amount, converted by molar mass.

Columns and labels:
[1] = Antioxidant activity assessed as inhibition of Fe2+-induced lipid peroxidation after 15 to 60 mins by TBARS assay relative to control; format: functional; design: concentration or dose not given beside the values
How it was run: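 Substrate: egg yolk lipoprotein suspension, made by homogenising yolk with an equal volume of phosphate buffer pH 7.4. Compounds were added as 10^-3 mol/mL solution, with 0.7% FeSO4·7H2O to start non-enzymatic peroxidation, at 37 °C. Controls were Fe only and a blank with neither Fe nor compound; tocopheryl acetate was the reference. The supernatant was heated with acidic thiobarbituric acid at 95 °C for 1 h, extracted into n-butanol–pyridine 15:1, and read by optical density.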

Sydowia polyspora = experiment: Antifungal activity against Sclerophoma pityophila after 12 days; format: functional; conditions: for EC50: Sydowia polyspora, 288 h, read-out: ED50 (the source's name)
How it was run: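 Agar dilution on S. pityophila S 231: nine concentrations in geometric progression, 25 to 5000 ppm, in malt agar (1.5% agar, 4% malt extract), 90 mm dishes, three replicate plates each. Centrally inoculated with 5-mm disc from submargin of 10-day-old culture; 22 ± 1 °C, dark, up to 12 days. Growth rate versus compound-free plates gives ED50/ED100; non-growing inocula transferred to fresh agar to assess viability (LD).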

| Structure (SMILES) | Activity [1] [%] | ED100 (Sydowia polyspora) [ppm] | LD (Sydowia polyspora) [ppm] | EC50 (Sydowia polyspora) [µg/mL] |
| --- | --- | --- | --- | --- |
| O=[N+]([O-])c1c(N2CCOCC2)ncn1CC(O)CCl (configuration not stated) | 51.6 |  |  |  |
| Cc1nc(N2CCCC2)c([N+](=O)[O-])n1CC(=O)c1ccc(Cl)cc1 | 20.8 | >5000 | <5000 | > 5000 |
| CN1CCN(c2ncn(CC(O)CCl)c2[N+](=O)[O-])CC1 (configuration not stated) | 39.1 |  |  |  |
| Cc1nc(N2CCCCC2)c([N+](=O)[O-])n1CC(=O)c1ccc(Cl)cc1 | 36.9 | <25 | <5000 | < 25 |
| CC(=O)Cn1c(C)nc(Nc2ccccc2)c1[N+](=O)[O-] | 15.1 |  |  |  |
| O=C(Cn1cnc(N2CCOCC2)c1[N+](=O)[O-])c1ccccc1 | 56.3 | <25 | <5000 | < 25 |
| Cc1ccccc1Nc1ncn(CC(=O)c2ccc(Cl)cc2)c1[N+](=O)[O-] | -35.3 |  |  |  |
| Cc1nc(N2CCOCC2)c([N+](=O)[O-])n1CC(=O)c1ccc(Cl)cc1 | 30.1 |  |  |  |
| Cc1nc([N+](=O)[O-])c([N+](=O)[O-])n1CC(=O)c1ccccc1 | 26.4 |  |  |  |
| O=C(Cn1cnc([N+](=O)[O-])c1[N+](=O)[O-])c1ccc(Cl)cc1 | 60 | >5000 | <5000 | 1000 (≈ 3220 µM) |
| Cc1nc(N2CCCCC2)c([N+](=O)[O-])n1CC(=O)c1ccccc1 | 48.6 | >5000 | <5000 | > 5000 |
| Cc1nc(N2CCOCC2)c([N+](=O)[O-])n1CC(=O)c1ccccc1 | 39.9 |  |  |  |
| Cc1ccccc1Nc1ncn(CC(=O)c2ccccc2)c1[N+](=O)[O-] | 1.2 |  |  |  |
| Cc1nc(N2CCN(C)CC2)c([N+](=O)[O-])n1CC(=O)c1ccccc1 | 13 |  |  |  |
| Cc1nc([N+](=O)[O-])c([N+](=O)[O-])n1CC(=O)c1ccc(Cl)cc1 | 57.6 | >5000 | <5000 | 500 (≈ 1540 µM) |
| O=C(Cn1cnc(N2CCOCC2)c1[N+](=O)[O-])c1ccc(Cl)cc1 | 21 |  |  |  |
| Cc1ccccc1Nc1nc(C)n(CC(=O)c2ccccc2)c1[N+](=O)[O-] | -354 |  |  |  |
| O=C(Cn1cnc([N+](=O)[O-])c1[N+](=O)[O-])c1ccccc1 | 34.5 |  |  |  |
| CC(=O)Oc1c(C)c(C)c2c(c1C)CCC(C)(CCC[C@H](C)CCC[C@H](C)CCCC(C)C)O2 (some centres not stated) | 17.8 |  |  |  |
| Cc1nc(N2CCN(C)CC2)c([N+](=O)[O-])n1CC(=O)c1ccc(Cl)cc1 | 37.1 |  |  |  |
| Cc1ccccc1Nc1nc(C)n(CC(=O)c2ccc(Cl)cc2)c1[N+](=O)[O-] | 12.2 |  |  |  |
| CC(=O)Cn1c(C)nc(N2CCOCC2)c1[N+](=O)[O-] | 23.1 |  |  |  |
| Cc1nc(N2CCCC2)c([N+](=O)[O-])n1CC(=O)c1ccccc1 | 45.2 |  |  |  |
| O=C(Cn1cnc(N2CCCC2)c1[N+](=O)[O-])c1ccccc1 | 44.2 |  |  |  |
